Experimental data from different studies.
Compare with care: the assays were run in different laboratories.
Target: Mitogen-activated protein kinase 9 (MAPK9, Homo sapiens, UniProt P45984)

Structure (SMILES)	assay	conditions	measurement	value
COc1cc(Cl)c(C(=O)N[C@@H](CN[C@H]2CC[C@@H](N)CC2)Cc2ccc(C#N)cc2)cc1-c1ccc(CN[C@H](C)c2ccc(C)cc2)o1	enzyme activity, inhibitor	1 µM	remaining activity	93%
N#CCCc1ccc2c(c1)-c1[nH]c3ccc([N+](=O)[O-])cc3c1CC(=O)N2	cell-free assay	0.5 µM	remaining signal	97.1%
CC/C(=N\NC(=O)NCc1cccc(O)c1)c1ccc(O)c(C)c1O	enzyme activity, inhibitor	0.1 µM	inhibition	-4.8%
O=C(Nc1cnn(-c2csc(C(=O)NC3COC3)c2)c1)Nc1ccccc1Cl	enzyme activity, inhibitor	5 µM	remaining activity	34.1%
CC(=O)Nc1c(C(C)=O)c(=O)n(C)c2nc(-c3ccc(Cl)cc3Cl)c(-c3ccc(Cl)cc3)cc12	cell-free assay, competition with immobilised ligand	1 µM	remaining binding	100%
Cn1c2c(c3ccc(Cl)c(Cl)c31)C(C#N)C(C)(C)NC2=O (centres unmarked)	thermal stability, DSF	10 µM	ΔTm	0.4 °C
COc1cc(Nc2cnc(C#N)c(O[C@H](C)CN(C)C)n2)ncc1-c1cnn(C)c1	enzyme activity, inhibitor, radiometric	10 µM	remaining activity	79%
FC(F)(F)c1ccc2c(c1)nc(-c1cccnc1)n2C1CC1	cell-free assay, competition with immobilised ligand	1 µM	remaining binding	100%
Oc1cccc(-c2nc(N3CCOCC3)c3oc4ncccc4c3n2)c1	enzyme activity, inhibitor	10 µM	remaining activity	100%
CC1=C(C#N)[C@@H](c2ccc3[nH]nc(C)c3c2)C(C#N)=C(c2ccc(Cl)cc2)N1	cell-free assay, competition with immobilised ligand	1 µM	remaining binding	89.5%
CNC(=O)c1cc(Oc2ccc(NC(=O)Nc3ccc(Cl)c(C(F)(F)F)c3)cc2)ccn1	enzyme activity, inhibitor	0.3 µM	inhibition	7%
CCCS(=O)(=O)Nc1ccc(F)c(C(=O)c2c[nH]c3ncc(-c4ccc(Cl)cc4)cc23)c1F	enzyme activity, inhibitor	1 µM	inhibition	< 10%
O=C1NC(=O)c2cc(Nc3ccc(F)cc3)c(Nc3ccc(F)cc3)cc21	cell-free assay	0.5 µM	remaining signal	61.4%
CCC1(CC)NC(=O)c2c(c3ccc(Cl)c(Cl)c3n2C)C1C#N (centres unmarked)	thermal stability, DSF	10 µM	ΔTm	0.1 °C
COc1cc2ncnc(Nc3ccc(Oc4ccccc4)c(C)c3C)c2cc1OC	enzyme activity, inhibitor	1 µM	inhibition	7%
COc1cc(/C=C/C(=O)CC(=O)/C=C/c2ccc(O)c(OC)c2)ccc1O	enzyme activity, inhibitor	1 µM	activity vs control	104%

Structure (SMILES)	assay	conditions	measurement	value
C[C@@H](c1cccc(C#N)c1)n1cc(Cl)cc(C(N)=O)c1=N	cell-free assay, competition with immobilised ligand	1 µM	remaining binding	82%
CN1CCC2(CC1)NC(=O)c1c(c3ccc(Cl)c(Cl)c3n1C)C2C#N (racemic)	thermal stability, DSF	10 µM	ΔTm	-0.2 °C
CCN(CC)CCNC(=O)c1c(C)[nH]c(/C=C2\C(=O)Nc3ccc(F)cc32)c1C	cell-free assay	0.5 µM	remaining signal	96.7%
Cn1c2c(c3ccc(Cl)c(Cl)c31)C(C#N)C1(CCNCC1)NC2=O (racemic)	thermal stability, DSF	10 µM	ΔTm	0.2 °C
Cc1cc(NC(=O)c2cccc3cc(-c4cccc5[nH]nc(N)c45)ccc23)ccc1F	enzyme activity, inhibitor	0.1 µM	activity vs control	86%
Nc1nc(NC2CCCCC2)sc1C(=O)c1ccccc1	enzyme activity, inhibitor	10 µM	remaining activity	39%
Cn1nc(C(F)(F)F)cc1-c1cnc(N2CCc3cc(S(=O)(=O)Nc4c(F)cc(Cl)cc4F)cc(N4CCCC4=O)c32)nc1	cell-free assay, competition with immobilised ligand	1 µM	remaining binding	95%
CCN1CCC2(CC1)NC(=O)c1c(c3ccc(Cl)c(Cl)c3n1C)C2C#N (racemic)	thermal stability, DSF	10 µM	ΔTm	-0.1 °C
CN(c1ncccc1CNc1nc(Nc2ccc3c(c2)CC(=O)N3)ncc1C(F)(F)F)S(C)(=O)=O	enzyme activity, inhibitor	1 µM	inhibition	12.4%
CC(C)(C)c1nc2c(s1)c1nc(N)ncc1c1ccc(NS(=O)(=O)c3c(F)cccc3F)c(F)c12	enzyme activity, inhibitor, radiometric	1 µM	remaining activity	95%
CC(=O)N1CCC(c2ccc(C(=O)NC3=NCCN3)cc2C(F)(F)F)CC1	cell-free assay, competition with immobilised ligand	1 µM	remaining binding	92%
Cn1c2c(c3ccc(Cl)c(Cl)c31)C(C#N)C1(CCOCC1)NC2=O (centres unmarked)	thermal stability, DSF	10 µM	ΔTm	0 °C
Cc1nccc(COC(=O)N2C[C@@H]3[C@@H](CNC(=O)c4ccc5[nH]nnc5c4)[C@@H]3C2)n1	cell-free assay, competition with immobilised ligand	1 µM	remaining binding	95%
Cc1ccc(NC(=O)c2ccc(CN3CCN(C)CC3)cc2)cc1Nc1nc(-c2cccnc2)cs1	cell-free assay	0.5 µM	remaining signal	110%
O=C(NCc1ncc(C(F)(F)F)cc1Cl)c1ccc2c(c1)C1(CCS(=O)(=O)CC1)[C@@H](C1CC1)N2S(=O)(=O)c1ccc(F)cc1	cell-free assay, competition with immobilised ligand	1 µM	remaining binding	82%
CC(C)(O)[C@H]1CC[C@H](Nc2ccc3ncc(-c4cccc(C(F)(F)F)c4)n3n2)CC1	enzyme activity, inhibitor	1 µM	remaining activity	109%
